Measured values taken from ChEMBL document CHEMBL1121486, “Synthesis of nitrosourea derivatives of pyridine and piperidine as potential anticancer agents” (1980).
Values joined by “and” are separate entries in the source; they are usually repeats but may differ in a detail not shown here. Equal values may be shown once.

What was measured:
Mus musculus [1] = experiment: Compound tested for the effect on total white blood cell count and reported as percentage change from control on day 5 at 106 mg/kg (ip); assay type: functional
Method in brief: (§1)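 Total white blood cell count in mice. Treatment was intraperitoneal at the listed mg/kg doses, 10 mice per group. Counts were taken on days 3, 5 and 7 and expressed as % change from control, with the control being each group's predose value. Significance was taken at p ≤ 0.05.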

P388 [2] = experiment: Compound tested for activity against mouse leukemia L1210 tumor (Intraperitoneally implanted) after single ip injection on day 1 at optimal dose of 100 mg/kg (Dose range 200-6.25); assay type: functional; details: route intraperitoneal
Method in brief: (§2)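 L1210 leukaemia implanted intraperitoneally in mice. Compound given over a dose range (mg/kg); optimum dose selected. Survivors for toxicity recorded day 5 post-injection. Measures: T – C body weight difference (g), % T/C, and cures, defined as 30-day survivors.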

[3] = tested on: Lewis lung carcinoma cell line; experiment: Compound tested for activity against Lewis lung carcinoma after single ip injection on day 1 at optimal dose of 64 mg/kg (Dose range 64-2); details: route intraperitoneal
Mus musculus [4] = experiment: Compound tested for the effect on total white blood cell count and reported as percentage change from control on day 7 at 13.25 mg/kg (ip); assay type: functional; method in brief: as §1
Mus musculus [5] = experiment: Compound tested for the effect on total white blood cell count and reported as percentage change from control on day 7 at 106 mg/kg (ip); assay type: functional; method in brief: as §1
Mus musculus [6] = experiment: Compound tested for the effect on total white blood cell count and reported as percentage change from control on day 3 at 106 mg/kg (ip); assay type: functional; method in brief: as §1
Mus musculus [7] = experiment: Compound tested for the effect on total white blood cell count and reported as percentage change from control on day 5 at 13.25 mg/kg (ip); assay type: functional; method in brief: as §1
L1210 [8] = experiment: Compound tested for toxicity against mouse leukemia L1210 tumor (Intracerebrally implanted) after single ip injection on day 1 at optimal dose (OD) of 100 mg/kg on the 5th day after the injection of the compound; (6/6); assay type: functional; details: route intraperitoneal
3EM 37 [9] = experiment: Compound tested for toxicity against 3EM 37 Mouse Ependymoblastoma after single ip injection on day 1 at optimal dose (OD) of 100 mg/kg on the 5th day after the injection of the compound; (10/10); assay type: functional; details: route intraperitoneal
3EM 37 [10] = experiment: Compound tested for activity against 3EM 37 mouse ependymoblastoma after single ip injection on day 1 at optimal dose of 100 mg/kg (Dose range 200-12.5); assay type: functional; details: route intraperitoneal
[11] = tested on: Lewis lung carcinoma cell line; experiment: Effect of compound on Lewis Lung carcinoma after single dose injected intraperitoneally on day 1 recorded as percentage of cured animals at OD of 64 mg/kg; details: Mus musculus, route intraperitoneal
L1210 [12] = experiment: Compound tested for toxicity against mouse leukemia L1210 tumor (Intraperitoneally implanted) after single ip injection on day 1 at optimal dose (OD) of 100 mg/kg on the 5th day after the injection of the compound; (6/6); assay type: functional; details: route intraperitoneal
P388 [13] = experiment: The effect of compound on P388 cell after single dose injected intraperitoneally on day 1 […] at OD of 100 mg/kg; assay type: functional, Mus musculus; details: route intraperitoneal
Method in brief: (§3)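 Mice bore intraperitoneally implanted P-388 leukaemia and were dosed across a mg/kg range, with an optimum dose picked. Toxicity survivors were scored on day 5 after injection. Outcomes were T – C animal weight difference (g) and % T/C. A cure was a 30-day survivor.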

L1210 [14] = experiment: The effect of compound on mouse leukemia L1210 tumor (Intraperitoneally implanted)after single dose injected intraperitoneally on day 1 […] at OD of 100 mg/kg; assay type: functional; details: route intraperitoneal
L1210 [15] = experiment: Compound tested for activity against mouse leukemia L1210 tumor (Intraperitoneally implanted) after single ip injection on day 1 at optimal dose of 100 mg/kg (Dose range 200-12.5); assay type: functional; details: route intraperitoneal; method in brief: as §2
Mus musculus [16] = experiment: Compound tested for the effect on total white blood cell count and reported as percentage change from control on day 3 at 53 mg/kg (ip); assay type: functional; method in brief: as §1
Mus musculus [17] = experiment: Compound tested for the effect on total white blood cell count and reported as percentage change from control on day 3 at 26.5 mg/kg (ip); assay type: functional; method in brief: as §1
Mus musculus [18] = experiment: Compound tested for the effect on total white blood cell count and reported as percentage change from control on day 7 at 53 mg/kg (ip); assay type: functional; method in brief: as §1
3EM 37 [19] = experiment: Effect of compound on 3EM 37 mouse ependymoblastoma after single ip injection on day 1 recorded as animal weight difference of the treated and the control (T-C) at OD of 100 mg/kg; assay type: functional; details: route intraperitoneal
P388 [20] = experiment: Compound tested for toxicity against mouse P388 cell (Intraperitoneally implanted) after single ip injection on day 1 at optimal dose (OD) of 100 mg/kg on the 5th day after the injection of the compound; (6/6); assay type: functional; details: route intraperitoneal
L1210 [21] = experiment: Compound tested for activity against mouse leukemia L1210 tumor (Intracerebrally implanted) after single ip injection on day 1 at optimal dose of 100 mg/kg (Dose range 200-12.5); assay type: functional; details: route intraperitoneal
3EM 37 [22] = experiment: Effect of compound on 3EM 37 mouse ependymoblastoma after single ip injection on day 1 recorded as percentage of cured animals at OD of 100 mg/kg; assay type: functional; details: route intraperitoneal
[23] = tested on: Lewis lung carcinoma cell line; experiment: Effect of compound on Lewis Lung carcinoma after single dose injected intraperitoneally on day 1 recorded as animal weight difference of the treated and the control (T-C) at OD of 64 mg/kg; assay type: functional, Mus musculus; details: route intraperitoneal
Mus musculus [24] = experiment: Compound tested for the effect on total white blood cell count and reported as percentage change from control on day 5 at 53 mg/kg (ip); assay type: functional; method in brief: as §1
P388 [25] = experiment: Effect of compound on P388 cell after single ip injection on day 1 recorded as animal weight difference of the treated and the control (T-C) at OD of 100 mg/kg; assay type: functional, Mus musculus; details: route intraperitoneal; method in brief: as §3
Mus musculus [26] = experiment: Compound tested for the effect on total white blood cell count and reported as percentage change from control on day 3 at 13.25 mg/kg (ip); assay type: functional; method in brief: as §1
[27] = tested on: 3EM 37 ependymoblastoma (Mus musculus); experiment: Compound tested for activity against 3EM 37 mouse ependymoblastoma after single ip injection on day 1 at optimal dose of 100 mg/kg (Dose range 200-12.5); details: route intraperitoneal
Mus musculus [28] = experiment: Compound tested for the effect on total white blood cell count and reported as percentage change from control on day 7 at 37.5 mg/kg (ip); assay type: functional; method in brief: as §1
Mus musculus [29] = experiment: Compound tested for the effect on total white blood cell count and reported as percentage change from control on day 7 at 8.38 mg/kg (ip); assay type: functional; method in brief: as §1
Mus musculus [30] = experiment: Compound tested for the effect on total white blood cell count and reported as percentage change from control on day 5 at 8.38 mg/kg (ip); assay type: functional; method in brief: as §1
Mus musculus [31] = experiment: Compound tested for the effect on total white blood cell count and reported as percentage change from control on day 3 at 37.5 mg/kg (ip); assay type: functional; method in brief: as §1
3EM 37 [32] = experiment: Compound tested for toxicity against 3EM 37 mouse ependymoblastoma after single ip injection on day 1 at optimal dose (OD) of 100 mg/kg on the 5th day after the injection of the compound; (10/10); details: route intraperitoneal
Mus musculus [33] = experiment: Compound tested for the effect on total white blood cell count and reported as percentage change from control on day 7 at 18.75 mg/kg (ip); assay type: functional; method in brief: as §1
L1210 [34] = experiment: Compound tested for activity against mouse leukemia L1210 tumor (Intraperitoneally implanted) after single ip injection on day 1 at optimal dose of 100 mg/kg (Dose range 100-6.25); assay type: functional; details: route intraperitoneal; method in brief: as §2
Mus musculus [35] = experiment: Compound tested for the effect on total white blood cell count and reported as percentage change from control on day 5 at 37.5 mg/kg (ip); assay type: functional; method in brief: as §1
[36] = tested on: Lewis lung carcinoma cell line; experiment: Effect of compound on Lewis Lung carcinoma after single dose injected intraperitoneally on day 1 recorded as percentage of cured animals at OD of 64 mg/kg; details: Mus musculus, route intraperitoneal; remark: listed apart in the source
Mus musculus [37] = experiment: Compound tested for the effect on total white blood cell count and reported as percentage change from control on day 3 at 8.38 mg/kg (ip); assay type: functional; method in brief: as §1
Mus musculus [38] = experiment: Compound tested for the effect on total white blood cell count and reported as percentage change from control on day 5 at 75 mg/kg (ip); assay type: functional; method in brief: as §1
Mus musculus [39] = experiment: Compound tested for the effect on total white blood cell count and reported as percentage change from control on day 3 at 75 mg/kg (ip); assay type: functional; method in brief: as §1
Mus musculus [40] = experiment: Compound tested for the effect on total white blood cell count and reported as percentage change from control on day 5 at 18.75 mg/kg (ip); assay type: functional; method in brief: as §1
Mus musculus [41] = experiment: Compound tested for the effect on total white blood cell count and reported as percentage change from control on day 3 at 18.75 mg/kg (ip); assay type: functional; method in brief: as §1
[42] = tested on: Lewis lung carcinoma cell line; experiment: Effect of compound on Lewis Lung carcinoma after single ip injection on day 1 recorded as animal weight difference of the treated and the control (T-C) at OD of 64-2 mg/kg; assay type: functional, Mus musculus
Mus musculus [43] = experiment: Compound tested for the effect on total white blood cell count and reported as percentage change from control on day 7 at 75 mg/kg (ip); assay type: functional; method in brief: as §1
L1210 [44] = experiment: The effect of compound on mouse leukemia L1210 tumor (Intracerebrally implanted) after single dose injected intraperitoneally on day 1 […] at OD of 100 mg/kg; assay type: functional; details: route intraperitoneal
L1210 [45] = experiment: Effect of compound on mouse leukemia L1210 tumor (Intraperitoneally implanted) after single dose injected intraperitoneally on day 1 recorded as animal weight difference of the treated and the control (T-C) at OD of 100 mg/kg; assay type: functional; details: route intraperitoneal; method in brief: as §2

O=C(O)/C=C\C(=O)O.O=NN(CCCl)C(=O)NC1CCN(Cc2ccccc2)CC1
Change (Mus musculus [1]): -35%
Optimal dose (P388 [2]): 100 mg/kg
Optimal dose [3]: 64 mg/kg
Change (Mus musculus [4]): 8%
Change (Mus musculus [5]): 1%
Change (Mus musculus [6]): -67%
Change (Mus musculus [7]): 18%
Survival (L1210 [8]): 6
Survival (3EM 37 [9]): 10
Optimal dose (3EM 37 [10]): 100 mg/kg
T/C [11]: >353%
Survival (L1210 [12]): 6
T/C (P388 [13]): 361%
T/C (L1210 [14]; 100 mg/kg): 379% and 151%
Optimal dose (L1210 [15]): 100 mg/kg
Change (Mus musculus [16]): -22%
Change (Mus musculus [17]): 12%
Change (Mus musculus [18]): 14% and 7%
T-C (3EM 37 [19]): -1.2 g
Survival (P388 [20]): 6
Optimal dose (L1210 [21]): 100 mg/kg
T/C (3EM 37 [22]): 242%
T-C [23]: -2.9 g
Change (Mus musculus [24]): -5% and 5%
T-C (P388 [25]): -4.5 g
Change (Mus musculus [26]): 3%

O=C(O)/C=C\C(=O)O.O=NN(CCCl)C(=O)NC1CCCN(Cc2ccccc2)C1 (stereo unspecified)
Optimal dose [27]: 100 mg/kg
Change (Mus musculus [28]): 60%
Change (Mus musculus [29]): 23%
Survival (L1210 [8]): 6
Change (Mus musculus [30]): 15%
Change (Mus musculus [31]): -20%
Survival (3EM 37 [32]): 10
Survival (L1210 [12]): 6
T/C (L1210 [14]): 340%
Change (Mus musculus [33]): 40%
Optimal dose (L1210 [34]): 100 mg/kg
Change (Mus musculus [35]): 16%
T/C [36]: 259%
Change (Mus musculus [37]): -19%
Change (Mus musculus [38]): -45%
Change (Mus musculus [39]): -63%
Optimal dose (L1210 [21]): 100 mg/kg
T/C (3EM 37 [22]): 223%
Change (Mus musculus [40]): -5%
Change (Mus musculus [41]): -26%
T-C [23]: -3.7 g
Optimal dose [42]: 64 mg/kg
Change (Mus musculus [43]): 11%
T/C (L1210 [44]): 192%
T-C (L1210 [45]): -5 g
